Results as given in ChEMBL document CHEMBL1122912, “Synthesis and antitumor activity of structural analogues of the anticancer benzophenanthridine alkaloid fagaronine chloride” (1985).

Experiments:
Mus musculus [1] = assay: Compound was evaluated for the anticancer activity against P388 lymphocytic leukemia in vivo in mouse at a dosage of 50 mg/kg. The survivals were reported.; format: functional
Mus musculus [2] = assay: Compound was evaluated for the anticancer activity against P388 lymphocytic leukemia in vivo in mouse at a dosage of 200 mg/kg and the weight difference was measured.; format: functional
Mus musculus [3] = assay: Compound was evaluated for the anticancer activity against P388 lymphocytic leukemia in vivo in mouse at a dosage of 50 mg/kg and the weight difference was measured.; format: functional
Mus musculus [4] = assay: Compound was evaluated for the anticancer activity against P388 lymphocytic leukemia in vivo in mouse at a dosage of 25 mg/kg and percent treated/control was reported; format: functional
Mus musculus [5] = assay: Compound was evaluated for the anticancer activity against P388 lymphocytic leukemia in vivo in mouse at a dosage of 200 mg/kg, survivals were reported.; format: functional
Mus musculus [6] = assay: Compound was evaluated for the anticancer activity against P388 lymphocytic leukemia in vivo in mouse at a dosage of 50 mg/kg and percent treated/control was reported; format: functional
Mus musculus [7] = assay: Compound was evaluated for the anticancer activity against P388 lymphocytic leukemia in vivo in mouse at a dosage of 25 mg/kg and the weight difference was measured.; format: functional
Mus musculus [8] = assay: Compound was evaluated for the anticancer activity against P388 lymphocytic leukemia in vivo in mouse at a dosage of 100 mg/kg and the weight difference was measured.; format: functional
Mus musculus [9] = assay: Compound was evaluated for the anticancer activity against P388 lymphocytic leukemia in vivo in mouse at a dosage of 100 mg/kg; format: functional
Mus musculus [10] = assay: Compound was evaluated for the anticancer activity against P388 lymphocytic leukemia in vivo in mouse at a dosage of 200 mg/kg and percent treated/control was reported; format: functional
Mus musculus [11] = assay: Compound was evaluated for the anticancer activity against P388 lymphocytic leukemia in vivo in mouse at a dosage of 25 mg/kg. The survivals were reported.; format: functional
[12] = Compound was evaluated for its cytotoxic activity in vitro KB cell culture system derived from human epidermoid carcinoma; format: functional; settings: read-out: ED50 (the source's name)
Mus musculus [13] = assay: Compound was evaluated for the anticancer activity against P388 lymphocytic leukemia in vivo in mouse at a dosage of 100 mg/kg and percent treated/control was reported; format: functional
[14] = Compound was evaluated for its cytotoxic activity in vitro KB cell culture system; format: functional; settings: Homo sapiens, read-out: ED50 (the source's name)
Method in brief: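 Cytotoxicity was measured in cultured KB human cancer cells and reported as ED50 values.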

Mus musculus [15] = assay: Compound was evaluated for the anticancer activity against P388 lymphocytic leukemia in vivo in mouse at a dosage of 12.5 mg/kg and percent treated/control was reported; format: functional
Mus musculus [16] = assay: Compound was evaluated for the anticancer activity against P388 lymphocytic leukemia in vivo in mouse at a dosage of 12.5 mg/kg and the weight difference was measured.; format: functional
Mus musculus [17] = assay: Compound was evaluated for the anticancer activity against P388 lymphocytic leukemia in vivo in mouse at a dosage of 12.5 mg/kg. The survivals were reported.; format: functional
Mus musculus [18] = assay: Compound was evaluated for the anticancer activity against P388 lymphocytic leukemia in vivo in mouse at a dosage of 50 mg/kg, survivals were reported.; format: functional
Mus musculus [19] = assay: Compound was evaluated for the anticancer activity against P388 lymphocytic leukemia in vivo in mouse at a dosage of 200 mg/kg. The survivals were reported.; format: functional
Mus musculus [20] = assay: Compound was evaluated for the anticancer activity against P388 lymphocytic leukemia in vivo in mouse at a dosage of 400 mg/kg. The survivals were reported.; format: functional
Mus musculus [21] = assay: Compound was evaluated for the anticancer activity against P388 lymphocytic leukemia in vivo in mouse at a dosage of 100 mg/kg. The survivals were reported.; format: functional
Mus musculus [22] = assay: Compound was evaluated for the anticancer activity against P388 lymphocytic leukemia in vivo in mouse at a dosage of 400 mg/kg and percent treated/control was reported; format: functional
Mus musculus [23] = assay: Compound was evaluated for the anticancer activity against P388 lymphocytic leukemia in vivo in mouse at a dosage of 400 mg/kg and the weight difference was measured.; format: functional
Mus musculus [24] = assay: Compound was evaluated for the anticancer activity against M5076 sarcoma in vivo in mouse at a dosage of 100 mg/kg and the weight difference was measured.; format: functional
Mus musculus [25] = assay: Compound was evaluated for the anticancer activity against M5076 sarcoma in vivo in mouse at a dosage of 6.25 mg/kg, survivals were reported.; format: functional
Mus musculus [26] = assay: Compound was evaluated for the anticancer activity against M5076 sarcoma in vivo in mouse at a dosage of 200 mg/kg, survivals were reported; format: functional
Mus musculus [27] = assay: Compound was evaluated for the anticancer activity against M5076 sarcoma in vivo in mouse at a dosage of 50 mg/kg, survivals were reported.; format: functional
Mus musculus [28] = assay: Compound was evaluated for the anticancer activity against M5076 sarcoma in vivo in mouse at a dosage of 12.5 mg/kg; format: functional
Mus musculus [29] = assay: Compound was evaluated for the anticancer activity against M5076 sarcoma in vivo in mouse at a dosage of 12.5 mg/kg and percent treated/control was reported; format: functional
Mus musculus [30] = assay: Compound was evaluated for the anticancer activity against M5076 sarcoma in vivo in mouse at a dosage of 50 mg/kg and the weight difference was measured.; format: functional
Mus musculus [31] = assay: Compound was evaluated for the anticancer activity against M5076 sarcoma in vivo in mouse at a dosage of 12.5 mg/kg, survivals were reported.; format: functional
Mus musculus [32] = assay: Compound was evaluated for the anticancer activity against M5076 sarcoma in vivo in mouse at a dosage of 25 mg/kg, survivals were reported.; format: functional
Mus musculus [33] = assay: Compound was evaluated for the anticancer activity against M5076 sarcoma in vivo in mouse at a dosage of 6.25 mg/kg and percent treated/control was reported; format: functional
Mus musculus [34] = assay: Compound was evaluated for the anticancer activity against M5076 sarcoma in vivo in mouse at a dosage of 50 mg/kg and percent treated/control was reported; format: functional
Mus musculus [35] = assay: Compound was evaluated for the anticancer activity against M5076 sarcoma in vivo in mouse at a dosage of 200 mg/kg and the weight difference was measured.; format: functional
Mus musculus [36] = assay: Compound was evaluated for the anticancer activity against M5076 sarcoma in mouse at a dosage of 400 mg/kg, survivals were reported; format: functional
Mus musculus [37] = assay: Compound was evaluated for the anticancer activity against M5076 sarcoma in vivo in mouse at a dosage of 25 mg/kg and percent treated/control was reported; format: functional
Mus musculus [38] = assay: Compound was evaluated for the anticancer activity against M5076 sarcoma in vivo in mouse at a dosage of 25 mg/kg and the weight difference was measured.; format: functional
Mus musculus [39] = assay: Compound was evaluated for the anticancer activity against M5076 sarcoma in vivo in mouse at a dosage of 100 mg/kg, survivals were reported; format: functional
Mus musculus [40] = assay: Compound was evaluated for the anticancer activity against M5076 sarcoma in vivo in mouse at a dosage of 6.25 mg/kg and the weight difference was measured.; format: functional
Mus musculus [41] = assay: Compound was evaluated for the anticancer activity against M5076 sarcoma in vivo in mouse at a dosage of 100 mg/kg and percent treated/control was reported; format: functional
L1210 = assay: Activity against L1210 was reported.; format: functional, Mus musculus

Question: With `COc1cc2c[n+](C)c3c(c2cc1OC)Cc1cc(OS(C)(=O)=O)c(OC)cc1-3.[Cl-]` as the compound, how does the Survival (Mus musculus [1]) read?
Answer: The Survival was 6.

Question: What about the Weight difference (Mus musculus [2]) of the same compound?
Answer: The Weight difference was -3.6.

Question: And the Weight difference (Mus musculus [3])?
Answer: Its Weight difference is -0.6.

Question: What about the T/C (Mus musculus [4]) of the same compound?
Answer: The T/C was 128%.

Question: What about the Survival (Mus musculus [5]) of the same compound?
Answer: Its Survival is 5.

Question: And the T/C (Mus musculus [6])?
Answer: The T/C was 136%.

Question: What about the Weight difference (Mus musculus [7]) of the same compound?
Answer: The Weight difference was -1.3.

Question: What about the Weight difference (Mus musculus [8]) of the same compound?
Answer: The Weight difference was -2.1.

Question: And the Survival (Mus musculus [9])?
Answer: The Survival was 6.

Question: What about the T/C (Mus musculus [10]) of the same compound?
Answer: Its T/C is 145%.

Question: And the Survival (Mus musculus [11])?
Answer: Its Survival is 6.

Question: And the EC50 [12]?
Answer: The EC50 was 0.01 µg/mL.

Question: What about the T/C (Mus musculus [13]) of the same compound?
Answer: The T/C was 137%.

Question: With `COc1cc2c[n+](C)c3c(c2cc1OC)Cc1c-3ccc(OS(C)(=O)=O)c1OC.[Cl-]` as the compound, how does the EC50 [12] read?
Answer: Its EC50 is 0.1 µg/mL.

Question: Which EC50 [14] does the source give for `COc1cc2cc(-c3ccc4c(c3)OCO4)[n+](C)cc2cc1OC.[Cl-]` here?
Answer: The EC50 was 0.005 µg/mL.

Question: For `COc1cc2cc(-c3ccc(OC(C)C)c(OC)c3)[n+](C)cc2cc1OC.[Cl-]`, which EC50 [12] is on record?
Answer: Its EC50 is greater than 100 µg/mL.

Question: For `COc1cc2c(cc1O)Cc1c-2[n+](C)cc2cc(OC)c(OC)cc12.[Cl-]`, which T/C (Mus musculus [15]) is on record?
Answer: Its T/C is 130%.

Question: And the Weight difference (Mus musculus [16])?
Answer: Its Weight difference is 0.1.

Question: What about the Weight difference (Mus musculus [3]) of the same compound?
Answer: Its Weight difference is -0.4.

Question: What about the T/C (Mus musculus [4]) of the same compound?
Answer: Its T/C is 138%.

Question: What about the Survival (Mus musculus [17]) of the same compound?
Answer: Its Survival is 5.

Question: What about the T/C (Mus musculus [6]) of the same compound?
Answer: Its T/C is 149%.

Question: What about the Weight difference (Mus musculus [7]) of the same compound?
Answer: Its Weight difference is -0.1.

Question: And the Survival (Mus musculus [11])?
Answer: The Survival was 6.

Question: And the EC50 [12]?
Answer: Its EC50 is 0.03 µg/mL.

Question: And the Survival (Mus musculus [18])?
Answer: The Survival was 6.

Question: Which Survival (Mus musculus [19]) does the source give for `COc1cc2c[n+](C)c3c(c2cc1OC)Cc1c-3ccc(O)c1OC.[Cl-]` here?
Answer: Its Survival is 6.

Question: And the Survival (Mus musculus [20])?
Answer: Its Survival is 6.

Question: And the Weight change (Mus musculus [2])?
Answer: Its Weight change is -0.2.

Question: And the Survival (Mus musculus [21])?
Answer: The Survival was 6.

Question: And the T/C (Mus musculus [22])?
Answer: The T/C was 137%.

Question: What about the Weight change (Mus musculus [8]) of the same compound?
Answer: Its Weight change is 0.2.

Question: What about the T/C (Mus musculus [10]) of the same compound?
Answer: The T/C was 134%.

Question: What about the EC50 [12] of the same compound?
Answer: The EC50 was 0.4 µg/mL.

Question: And the Weight change (Mus musculus [23])?
Answer: Its Weight change is -1.5.

Question: What about the T/C (Mus musculus [13]) of the same compound?
Answer: The T/C was 116%.

Question: What does the source list for `COc1cc2c[n+](C)c3c(c2cc1OC)Cc1cc2c(cc1-3)OCO2.[Cl-]`?
Answer: Weight difference (Mus musculus [24]): -4.4; Survival (Mus musculus [25]): 10; Survival (Mus musculus [26]): 6; Survival (Mus musculus [27]): 9; Weight difference (Mus musculus [28]): -0.2; T/C (Mus musculus [29]): 109%; Weight difference (Mus musculus [30]): -2; Survival (Mus musculus [31]): 10; Survival (Mus musculus [32]): 10; T/C (Mus musculus [33]): 115%; T/C (Mus musculus [34]): 107%; Weight difference (Mus musculus [35]): -7.2; Survival (Mus musculus [36]): 0; T/C (Mus musculus [37]): 113%; Weight difference (Mus musculus [38]): -0.3; Survival (Mus musculus [39]): 9; Weight difference (Mus musculus [40]): -0.8; T/C (Mus musculus [41]): 137%

Question: With `COc1cc2c[n+](C)c3c4cc5c(cc4ccc3c2cc1OC)OCO5.[Cl-]` [NITIDINE CHLORIDE] as the compound, how does the T/C (L1210) read?
Answer: Its T/C is 136.
